Assay results taken from ChEMBL document CHEMBL5058577, “EUbOPEN Chemogenomics Library 2 (Multiplex)” (2022).

Tested on: U2OS
Experiment: Multiplex assay against U2OS
Type: toxicity, cell-based
Details: human
Procedure, shortened: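 Compound was added to live cells that had been stained at seeding with Hoechst33342, BioTracker Green Microtubule Cytoskeleton Dye, MitoTracker Red and Annexin V Alexa Fluor 680, and imaging followed on a CQ1 microscope at 37°C and 5% CO2. CellPathfinder machine-learning gating divided cells into Hoechst high-intensity objects or normal cells, normal cells into healthy, pyknosed or fragmented nuclei, and pyknosed cells into mitotic or apoptotic. Tubulin, mitochondrial-mass and membrane-permeability phenotypes are per cents of healthy-nucleus cells.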

[1] = 12 h, 1 µM, compound concentration 1 uM, replicate 1
[2] = 12 h, 1 µM, compound concentration 1 uM, replicate 2
[3] = 12 h, 10 µM, compound concentration 10 uM, replicate 1
[4] = 12 h, 10 µM, compound concentration 10 uM, replicate 2
[5] = 24 h, 1 µM, compound concentration 1 uM, replicate 1
[6] = 24 h, 1 µM, compound concentration 1 uM, replicate 2
[7] = 24 h, 10 µM, compound concentration 10 uM, replicate 1
[8] = 24 h, 10 µM, compound concentration 10 uM, replicate 2
[9] = 48 h, 1 µM, compound concentration 1 uM, replicate 1
[10] = 48 h, 1 µM, compound concentration 1 uM, replicate 2
[11] = 48 h, 10 µM, compound concentration 10 uM, replicate 1
[12] = 48 h, 10 µM, compound concentration 10 uM, replicate 2

## CC(C)c1noc(N2CCC(COc3ccc(-c4ccc(S(C)(=O)=O)cc4)nc3)CC2)n1 [GSK-1292263]
[1]
  Population Apoptotic (%): 72%
  Population Fragmented Nuclei (%): 27%
  Population Healthy Nuclei (%): 62%
  Population Hoechst High Intensity Objects (%): 2%
  Population Membrane Permeable-Phenotype (%): 3%
  Population Mitochondria Different-Phenotype (%): 2%
  Population Mitotic Cells (%): 27%
  Population Normal (%): 97%
  Population Pyknosed Nuclei (%): 10%
  Population Tubulin-Different-Phenotype (%): 0%
  Total Cell Count: 177
[2]
  Population Apoptotic (%): 100%
  Population Fragmented Nuclei (%): 16%
  Population Healthy Nuclei (%): 77%
  Population Hoechst High Intensity Objects (%): 1%
  Population Membrane Permeable-Phenotype (%): 4%
  Population Mitochondria Different-Phenotype (%): 0%
  Population Mitotic Cells (%): 0%
  Population Normal (%): 98%
  Population Pyknosed Nuclei (%): 5%
  Population Tubulin-Different-Phenotype (%): 2%
  Total Cell Count: 114
[3]
  Population Apoptotic (%): 90%
  Population Fragmented Nuclei (%): 31%
  Population Healthy Nuclei (%): 60%
  Population Hoechst High Intensity Objects (%): 2%
  Population Membrane Permeable-Phenotype (%): 10%
  Population Mitochondria Different-Phenotype (%): 6%
  Population Mitotic Cells (%): 10%
  Population Normal (%): 97%
  Population Pyknosed Nuclei (%): 7%
  Population Tubulin-Different-Phenotype (%): 6%
  Total Cell Count: 262
[4]
  Population Apoptotic (%): 100%
  Population Fragmented Nuclei (%): 20%
  Population Healthy Nuclei (%): 73%
  Population Hoechst High Intensity Objects (%): 0%
  Population Mitochondria Different-Phenotype (%): 8%
  Population Mitotic Cells (%): 0%
  Population Normal (%): 100%
  Population Pyknosed Nuclei (%): 5%
  Total Cell Count: 134
[5]
  Population Apoptotic (%): 63%
  Population Fragmented Nuclei (%): 32%
  Population Healthy Nuclei (%): 57%
  Population Hoechst High Intensity Objects (%): 1%
  Population Membrane Permeable-Phenotype (%): 5%
  Population Mitochondria Different-Phenotype (%): 2%
  Population Mitotic Cells (%): 36%
  Population Normal (%): 98%
  Population Pyknosed Nuclei (%): 9%
  Population Tubulin-Different-Phenotype (%): 3%
  Total Cell Count: 236
[6]
  Population Apoptotic (%): 66%
  Population Fragmented Nuclei (%): 15%
  Population Healthy Nuclei (%): 77%
  Population Hoechst High Intensity Objects (%): 0%
  Population Membrane Permeable-Phenotype (%): 2%
  Population Mitotic Cells (%): 33%
  Population Normal (%): 99%
  Population Pyknosed Nuclei (%): 6%
  Population Tubulin-Different-Phenotype (%): 1%
  Total Cell Count: 145
[7]
  Population Apoptotic (%): 92%
  Population Fragmented Nuclei (%): 25%
  Population Healthy Nuclei (%): 65%
  Population Hoechst High Intensity Objects (%): 0%
  Population Membrane Permeable-Phenotype (%): 10%
  Population Mitochondria Different-Phenotype (%): 3%
  Population Mitotic Cells (%): 7%
  Population Normal (%): 99%
  Population Pyknosed Nuclei (%): 9%
  Population Tubulin-Different-Phenotype (%): 3%
  Total Cell Count: 284
[8]
  Population Apoptotic (%): 66%
  Population Fragmented Nuclei (%): 15%
  Population Healthy Nuclei (%): 75%
  Population Hoechst High Intensity Objects (%): 2%
  Population Membrane Permeable-Phenotype (%): 6%
  Population Mitochondria Different-Phenotype (%): 5%
  Population Mitotic Cells (%): 33%
  Population Normal (%): 97%
  Population Pyknosed Nuclei (%): 8%
  Population Tubulin-Different-Phenotype (%): 2%
  Total Cell Count: 143
[9]
  Population Apoptotic (%): 77%
  Population Fragmented Nuclei (%): 23%
  Population Healthy Nuclei (%): 69%
  Population Hoechst High Intensity Objects (%): 2%
  Population Membrane Permeable-Phenotype (%): 3%
  Population Mitochondria Different-Phenotype (%): 3%
  Population Mitotic Cells (%): 22%
  Population Normal (%): 97%
  Population Pyknosed Nuclei (%): 6%
  Population Tubulin-Different-Phenotype (%): 2%
  Total Cell Count: 339
[10]
  Population Apoptotic (%): 90%
  Population Fragmented Nuclei (%): 15%
  Population Healthy Nuclei (%): 74%
  Population Hoechst High Intensity Objects (%): 1%
  Population Membrane Permeable-Phenotype (%): 6%
  Population Mitochondria Different-Phenotype (%): 2%
  Population Mitotic Cells (%): 10%
  Population Normal (%): 98%
  Population Pyknosed Nuclei (%): 10%
  Population Tubulin-Different-Phenotype (%): 1%
  Total Cell Count: 201
[11]
  Population Apoptotic (%): 87%
  Population Fragmented Nuclei (%): 22%
  Population Healthy Nuclei (%): 68%
  Population Hoechst High Intensity Objects (%): 4%
  Population Membrane Permeable-Phenotype (%): 6%
  Population Mitochondria Different-Phenotype (%): 2%
  Population Mitotic Cells (%): 12%
  Population Normal (%): 95%
  Population Pyknosed Nuclei (%): 9%
  Population Tubulin-Different-Phenotype (%): 2%
  Total Cell Count: 354
[12]
  Population Apoptotic (%): 83%
  Population Fragmented Nuclei (%): 12%
  Population Healthy Nuclei (%): 77%
  Population Hoechst High Intensity Objects (%): 1%
  Population Membrane Permeable-Phenotype (%): 5%
  Population Mitochondria Different-Phenotype (%): 4%
  Population Mitotic Cells (%): 16%
  Population Normal (%): 98%
  Population Tubulin-Different-Phenotype (%): 4%
  Total Cell Count: 189
